# Results as given in article PMC9918595 (Molecular imaging and biology, 2022).
# Values joined by “and” are separate entries in the source; they are usually repeats but may differ in a detail not shown here. Equal values may be shown once. “Also recorded” adds a separate entry of the source. Read-outs that look alike come from different tables or passages of the source.
# Assays:
# [1] = Solubility of the radiotracer in dose formulation; assay type: physicochemical
# [2] = LogD7.4 measurement, shake flask method; assay type: physicochemical; details: n-octanol / PBS pH 7.4, n = 3
# TRPC5 [3] = assay type: in vivo, 129S1/SvImJ mice; details: 129S1/SvImJ TRPC5 knockout mice
# TRPC5 [4] = biological target: T1, TRPC5 (Mus musculus, UniProt Q9QX29); assay type: in vivo, 129S1/SvImJ mice; details: 129S1/SvImJ wild-type mice
# T1 sequence (Q9QX29 1-975): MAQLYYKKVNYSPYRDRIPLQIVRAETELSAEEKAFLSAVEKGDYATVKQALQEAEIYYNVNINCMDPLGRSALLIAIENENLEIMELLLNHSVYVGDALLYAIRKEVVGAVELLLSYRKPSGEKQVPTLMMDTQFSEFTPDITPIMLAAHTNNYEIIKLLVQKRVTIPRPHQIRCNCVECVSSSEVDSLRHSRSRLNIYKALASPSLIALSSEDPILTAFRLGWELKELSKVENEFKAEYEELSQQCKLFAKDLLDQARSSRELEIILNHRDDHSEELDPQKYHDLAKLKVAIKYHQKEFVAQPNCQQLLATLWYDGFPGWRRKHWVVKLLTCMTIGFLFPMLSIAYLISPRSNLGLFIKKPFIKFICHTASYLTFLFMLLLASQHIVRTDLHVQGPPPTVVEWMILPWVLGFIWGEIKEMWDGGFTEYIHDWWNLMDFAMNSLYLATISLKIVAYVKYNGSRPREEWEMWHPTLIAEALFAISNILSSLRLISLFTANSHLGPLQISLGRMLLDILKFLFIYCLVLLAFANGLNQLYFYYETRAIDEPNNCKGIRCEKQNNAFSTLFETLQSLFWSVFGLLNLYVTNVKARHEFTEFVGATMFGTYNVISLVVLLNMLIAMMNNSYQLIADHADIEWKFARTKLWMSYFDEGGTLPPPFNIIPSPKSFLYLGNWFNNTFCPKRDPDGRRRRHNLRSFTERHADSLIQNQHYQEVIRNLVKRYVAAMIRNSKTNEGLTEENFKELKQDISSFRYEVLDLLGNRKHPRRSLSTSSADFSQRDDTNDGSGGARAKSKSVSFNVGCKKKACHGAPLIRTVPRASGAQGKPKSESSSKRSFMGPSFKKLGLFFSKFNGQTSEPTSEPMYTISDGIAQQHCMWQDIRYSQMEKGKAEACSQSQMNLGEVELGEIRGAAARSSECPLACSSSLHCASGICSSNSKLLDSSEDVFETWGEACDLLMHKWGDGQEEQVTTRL
# TRPC5 [5] = biological target: T2, TRPC5 (Rattus norvegicus, UniProt Q8VD38); experiment: In vitro autoradiography study of the rat brain; assay type: binding, Sprague Dawley rats
# T2 sequence (Q8VD38 1-974): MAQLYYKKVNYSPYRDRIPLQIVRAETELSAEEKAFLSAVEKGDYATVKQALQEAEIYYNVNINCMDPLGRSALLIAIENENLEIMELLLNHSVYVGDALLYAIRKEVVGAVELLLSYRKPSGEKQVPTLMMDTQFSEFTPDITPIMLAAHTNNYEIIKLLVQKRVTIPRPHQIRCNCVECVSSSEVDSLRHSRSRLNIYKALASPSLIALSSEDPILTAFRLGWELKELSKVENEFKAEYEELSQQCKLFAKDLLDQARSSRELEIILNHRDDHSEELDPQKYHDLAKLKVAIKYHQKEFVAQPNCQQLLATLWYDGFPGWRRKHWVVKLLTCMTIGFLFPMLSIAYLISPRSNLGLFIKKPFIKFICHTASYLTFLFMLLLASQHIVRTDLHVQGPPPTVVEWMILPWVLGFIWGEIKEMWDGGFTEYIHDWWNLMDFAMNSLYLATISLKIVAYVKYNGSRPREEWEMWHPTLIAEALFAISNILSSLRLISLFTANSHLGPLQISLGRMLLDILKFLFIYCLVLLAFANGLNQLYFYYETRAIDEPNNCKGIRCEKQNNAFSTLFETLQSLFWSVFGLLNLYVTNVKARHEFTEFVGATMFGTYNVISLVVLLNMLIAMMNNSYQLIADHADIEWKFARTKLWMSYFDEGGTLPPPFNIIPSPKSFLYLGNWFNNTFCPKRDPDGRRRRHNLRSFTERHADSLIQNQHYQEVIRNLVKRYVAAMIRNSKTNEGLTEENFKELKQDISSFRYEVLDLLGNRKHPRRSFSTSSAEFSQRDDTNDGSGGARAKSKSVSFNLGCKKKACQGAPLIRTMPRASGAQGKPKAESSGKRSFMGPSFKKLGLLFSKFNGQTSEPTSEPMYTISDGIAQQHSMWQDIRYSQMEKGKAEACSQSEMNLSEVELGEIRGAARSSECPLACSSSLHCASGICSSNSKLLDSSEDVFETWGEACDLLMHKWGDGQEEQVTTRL
# TRPC5 [6] = experiment: MicroPET brain study of the nonhuman primate; assay type: in vivo, cynomolgus macaques
# Outline: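 Adult male cynomolgus macaques (9–10 kg), two tracer scans in each of two animals; fasted 12 h, ketamine (10–20 mg kg−1) plus glycopyrrolate ([…]) i.m., intubated, 0.8–2.0% isoflurane/oxygen. Venous catheter; 10 min positioning and 45 min attenuation transmission scans. IV bolus ~0.35 GBq (injected mass ~4.2 μg); 0–120 min dynamic scan (3×1, 4×2, 3×3, 20×5 min frames).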
# [7] = Ex vivo biodistribution study; assay type: in vivo, Sprague Dawley rats; details: for Tracer uptake, Blood / Tracer uptake, Brain / Tracer uptake, Fat / Tracer uptake, Heart / Tracer uptake, Kidney / Tracer uptake, Lung / Tracer uptake, Muscle / Tracer uptake, Pancreas / Tracer uptake, Small intestine / Tracer uptake, Spleen / Tracer uptake, Thymus / Tracer uptake, Liver: iv, n = 4
# [8] = in vivo studies; cited from earlier work
# [9] = system: wide range of molecular targets including ion channels (TRPV, TRPM), receptors (dopamine D1 and D2, NMDA, TNF-α) and enzymes (acetylcholinesterase, tyrosine …); details: patch clamp assay; cited from earlier work
# human TRPC5 [10] = details: calcium flux assay; cited from earlier work
# human TRPC5 [11] = details: whole-cell manual patched clamp assay; cited from earlier work
compound,measurement,setting,value
[11CH3]n1c(=O)n(CCCO)c(=O)c2c1nc(Oc1cccc(Cl)c1)n2Cc1ccc(Cl)cc1 [[^11C]HC070],solubility,"[1]; dose formulation, ethanol/saline",good solubility; also recorded: improved solubility in ethanol/saline medium
same,residue retaining inside surface of a glass vial or a syringe,[1]; dose solution without Kolliphor HS15,little percentage of retaining was detected
same,logD7.4,[2],1.08 ± 0.04
same,time of peak brain uptake,TRPC5 [3],≤ 2 min
same,time of peak brain uptake,TRPC5 [4],~ 1.0 min
same,peak brain uptake (SUV),"TRPC5 [4]; iv, 0-60 min dynamic PET, n = 3",1.13 and ~ 1.13 and 1.13 ± 0.08
same,regional accumulation in rat brain sections,"TRPC5 [5]; 1.11 MBq/slide, room temperature, 30 min","highest accumulation in the TRPC5-enriched colliculus, striatum, cortex, and thalamus regions"
same,binding specificity in rat brain sections,TRPC5 [5]; autoradiography with HC608 block,specifically binds TRPC5 sites in rat brain sections
same,"regional brain uptake, prefrontal cortex (SUV)","TRPC5 [6]; macaque, highest regional radioactivity",2.88
same,fold higher brain uptake compared with [^11C]HC608,"TRPC5 [6]; macaque, initial time (5 min), average",2.4 fold
same,time of maximum brain uptake post-injection,TRPC5 [6]; male cynomolgus macaque,3 to 5 min
same,maximum total brain uptake (SUV),"TRPC5 [6]; male cynomolgus macaque, iv, 0-120 min dynamic PET",~ 2.2 and 2.2
same,brain uptake ratio from 5 min to 60 min,"[7]; SD rats, 5 min/60 min",4.5
same,"Tracer uptake, Blood","[7]; SD rats, 5 min post injection",0.13±0.02 %I.D./gram
same,"Tracer uptake, Brain","[7]; SD rats, 5 min post injection",0.47±0.10 %I.D./gram
same,"Tracer uptake, Fat","[7]; SD rats, 5 min post injection",0.07±0.02 %I.D./gram
same,"Tracer uptake, Heart","[7]; SD rats, 5 min post injection",0.94±0.12 %I.D./gram
same,"Tracer uptake, Kidney","[7]; SD rats, 5 min post injection",1.28±0.28 %I.D./gram
same,"Tracer uptake, Lung","[7]; SD rats, 5 min post injection",0.72±0.07 %I.D./gram
same,"Tracer uptake, Muscle","[7]; SD rats, 5 min post injection",0.12±0.01 %I.D./gram
same,"Tracer uptake, Pancreas","[7]; SD rats, 5 min post injection",1.33±0.30 %I.D./gram
same,"Tracer uptake, Small intestine","[7]; SD rats, 5 min post injection",1.16±0.11 %I.D./gram
same,"Tracer uptake, Spleen","[7]; SD rats, 5 min post injection",0.73±0.17 %I.D./gram
same,"Tracer uptake, Thymus","[7]; SD rats, 5 min post injection",0.47±0.08 %I.D./gram
same,"Tracer uptake, Blood","[7]; SD rats, 30 min post injection",0.12±0.02 %I.D./gram
same,"Tracer uptake, Brain","[7]; SD rats, 30 min post injection",0.18±0.01 %I.D./gram
same,"Tracer uptake, Fat","[7]; SD rats, 30 min post injection",0.31±0.09 %I.D./gram
same,"Tracer uptake, Heart","[7]; SD rats, 30 min post injection",0.33±0.03 %I.D./gram
same,"Tracer uptake, Kidney","[7]; SD rats, 30 min post injection",0.46±0.03 %I.D./gram
same,"Tracer uptake, Liver","[7]; SD rats, 30 min post injection",1.70±0.18 %I.D./gram
same,"Tracer uptake, Lung","[7]; SD rats, 30 min post injection",0.41±0.07 %I.D./gram
same,"Tracer uptake, Muscle","[7]; SD rats, 30 min post injection",0.17±0.02 %I.D./gram
same,"Tracer uptake, Pancreas","[7]; SD rats, 30 min post injection",0.47±0.01 %I.D./gram
same,"Tracer uptake, Small intestine","[7]; SD rats, 30 min post injection",3.01±0.23 %I.D./gram
same,"Tracer uptake, Spleen","[7]; SD rats, 30 min post injection",0.20±0.02 %I.D./gram
same,"Tracer uptake, Thymus","[7]; SD rats, 30 min post injection",0.24±0.02 %I.D./gram
same,"Tracer uptake, Blood","[7]; SD rats, 60 min post injection",0.12±0.01 %I.D./gram
same,"Tracer uptake, Brain","[7]; SD rats, 60 min post injection",0.09±0.02 %I.D./gram
same,"Tracer uptake, Fat","[7]; SD rats, 60 min post injection",0.35±0.12 %I.D./gram
same,"Tracer uptake, Heart","[7]; SD rats, 60 min post injection",0.20±0.03 %I.D./gram
same,"Tracer uptake, Kidney","[7]; SD rats, 60 min post injection",0.33±0.05 %I.D./gram
same,"Tracer uptake, Liver","[7]; SD rats, 60 min post injection",1.88±0.13 %I.D./gram
same,"Tracer uptake, Lung","[7]; SD rats, 60 min post injection",0.23±0.07 %I.D./gram
same,"Tracer uptake, Muscle","[7]; SD rats, 60 min post injection",0.13±0.02 %I.D./gram
same,"Tracer uptake, Pancreas","[7]; SD rats, 60 min post injection",0.33±0.06 %I.D./gram
same,"Tracer uptake, Small intestine","[7]; SD rats, 60 min post injection",3.01±1.71 %I.D./gram
same,"Tracer uptake, Spleen","[7]; SD rats, 60 min post injection",0.13±0.01 %I.D./gram
same,"Tracer uptake, Thymus","[7]; SD rats, 60 min post injection",0.13±0.03 %I.D./gram
same,clearance from plasma,"[7]; rats, ex vivo distribution",cleared from plasma primarily through hepatobiliary metabolism
Cn1c(=O)n(CCCO)c(=O)c2c1nc(Oc1cccc(Cl)c1)n2Cc1ccc(Cl)cc1 [HC070],anxiolytic and antidepressant function,[8],carries anxiolytic and antidepressant function
same,oral bioavailability,[8],orally bioavailable
same,selectivity over a wide range of molecular targets,[9],at least 400 fold
same,IC50,human TRPC5 [10],9.3 nM
same,IC50,human TRPC5 [11],0.52 nM
Cn1c(=O)n(CCCO)c(=O)c2c1nc(Oc1cccc(OC(F)(F)F)c1)n2Cc1ccc(Cl)cc1 [HC608],blocking of [^11C]HC070 binding in rat brain sections,TRPC5 [5]; cold blocker at 1 μM,significantly reduced binding; also recorded: able to reduce the radioactivity signal in the tissue slides very well; also recorded: significantly blocked
